# Reference: ChEMBL document CHEMBL4020770, “Discovery of N-substituted-endo-3-(8-aza-bicyclo[3.2.1]oct-3-yl)-phenol and -phenyl carboxamide series of μ-opioid receptor antagonists” (Bioorg Med Chem Lett, 2017)
# Legend:
# [1] = molecular target: Delta-type opioid receptor (Homo sapiens, UniProt P41143); experiment: Displacement of [3H]DPN from recombinant human delta opioid receptor expressed in CHOK1 cell membranes
# Outline: (§1)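 Competition binding with the radioligand [3H]-DPN on membranes from CHO-K1 cells stably transfected with human recombinant μ or δ opioid receptor or guinea pig κ opioid receptor. Affinity is reported as pKi.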
# Liver [2] = experiment: (§2) Half life in dog liver microsomes; type: ADME, Canis lupus familiaris, microsome; settings: microsomes
# Mu-type opioid receptor [3] = molecular target: T1, Mu-type opioid receptor (Homo sapiens, UniProt P35372); experiment: Displacement of [3H]DPN from recombinant human mu opioid receptor expressed in CHOK1 cell membranes; outline: as §1
# T1 sequence (P35372 whole entry): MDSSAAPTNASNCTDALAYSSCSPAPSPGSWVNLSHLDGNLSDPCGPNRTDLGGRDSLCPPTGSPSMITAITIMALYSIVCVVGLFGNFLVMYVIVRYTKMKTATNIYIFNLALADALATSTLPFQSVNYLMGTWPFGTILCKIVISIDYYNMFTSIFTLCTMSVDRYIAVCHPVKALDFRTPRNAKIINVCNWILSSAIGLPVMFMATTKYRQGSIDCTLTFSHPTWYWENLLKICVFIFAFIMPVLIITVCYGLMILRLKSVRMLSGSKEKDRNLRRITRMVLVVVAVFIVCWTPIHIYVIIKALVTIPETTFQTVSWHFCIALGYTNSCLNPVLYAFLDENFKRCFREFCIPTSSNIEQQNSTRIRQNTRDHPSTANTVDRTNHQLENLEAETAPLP
# [4] = molecular target: Kappa-type opioid receptor (Cavia porcellus, UniProt P41144); experiment: Displacement of [3H]DPN from guinea pig kappa opioid receptor expressed in CHOK1 cell membranes; outline: as §1
# Kappa-type opioid receptor, sequence (P41144 whole entry): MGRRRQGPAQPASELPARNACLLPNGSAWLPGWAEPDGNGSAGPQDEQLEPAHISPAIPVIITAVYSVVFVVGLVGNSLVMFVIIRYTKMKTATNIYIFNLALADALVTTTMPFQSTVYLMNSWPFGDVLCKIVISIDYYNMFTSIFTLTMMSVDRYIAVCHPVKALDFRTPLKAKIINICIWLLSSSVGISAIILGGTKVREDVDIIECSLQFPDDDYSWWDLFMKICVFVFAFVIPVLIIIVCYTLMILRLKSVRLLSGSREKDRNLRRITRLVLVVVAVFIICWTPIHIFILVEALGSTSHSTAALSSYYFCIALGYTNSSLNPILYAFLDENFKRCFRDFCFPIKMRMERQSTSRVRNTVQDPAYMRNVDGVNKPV
# Mu-type opioid receptor [5] = molecular target: T1, Mu-type opioid receptor; experiment: Intrinsic activity at recombinant human mu opioid receptor expressed in CHOK1 cells by [35S]GTPgammaS binding assay relative to DAMGO; type: functional, cell-based
# Outline: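 Membranes from CHO-K1 cells stably transfected with human recombinant μ-opioid receptor; agonist activity measured as [35S]-GTPγS binding. Maximum compound-evoked response minus basal, expressed as percentage of the maximum response evoked by DAMGO.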
# Liver [6] = experiment: Half life in human liver microsomes; type: ADME, microsome; settings: microsomes
# [7] = Half life in rat liver microsomes; type: ADME, microsome; settings: liver microsomes
# [8] = as §2; type: ADME, Canis lupus familiaris, microsome; settings: liver microsomes
# Delta-type opioid receptor, sequence (P41143 whole entry): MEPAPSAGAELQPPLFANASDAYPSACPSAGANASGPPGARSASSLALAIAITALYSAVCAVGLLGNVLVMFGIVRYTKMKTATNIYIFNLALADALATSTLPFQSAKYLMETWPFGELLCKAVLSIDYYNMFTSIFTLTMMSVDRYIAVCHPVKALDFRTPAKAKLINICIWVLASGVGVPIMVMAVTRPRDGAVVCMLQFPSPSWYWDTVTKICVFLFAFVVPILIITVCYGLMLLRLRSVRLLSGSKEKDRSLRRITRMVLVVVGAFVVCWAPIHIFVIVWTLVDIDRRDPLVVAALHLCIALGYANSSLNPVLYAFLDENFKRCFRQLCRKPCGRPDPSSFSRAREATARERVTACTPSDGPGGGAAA
smiles,measurement,setting,value
NC(=O)c1cccc(C2C[C@H]3CC[C@H](C2)N3CCCOc2ccccc2)c1 (some centres undefined) [listing 1 of 2 here],Ki,[1],100 nM
same,t1/2,Liver [2],6 min
same,Ki,Mu-type opioid receptor [3],6.31 nM
same,Ki,[4],31.6 nM
CCCCCCCN1[C@@H]2CC[C@@H]1CC(c1cccc(C(N)=O)c1)C2 (some centres undefined),Intrinsic activity,Mu-type opioid receptor [5],38%
NC(=O)c1cccc(C2C[C@H]3CC[C@H](C2)N3CCCOc2ccccc2)c1 (some centres undefined) [listing 2 of 2 here],Intrinsic activity,Mu-type opioid receptor [5],95%
Oc1cccc(C2CC3CCC(C2)N3CCCc2ccccc2)c1 (mixture of isomers),Ki,[1],1.26 nM
same,Ki,Mu-type opioid receptor [3],0.158 nM
same,Intrinsic activity,Mu-type opioid receptor [5],22%
CCCCCCCN1[C@@H]2CC[C@@H]1CC(c1cccc(C(N)=O)c1)C2 (relative stereo),Intrinsic activity,Mu-type opioid receptor [5],28%
NC(=O)c1cccc(C2C[C@H]3CC[C@H](C2)N3CC(O)Cc2ccccc2)c1 (relative stereo),Intrinsic activity,Mu-type opioid receptor [5],3%
NC(=O)c1cccc(C2C[C@H]3CC[C@H](C2)N3CCCOc2ccccc2)c1 (relative stereo),Intrinsic activity,Mu-type opioid receptor [5],0%
Oc1cccc(C2C[C@H]3CC[C@H](C2)N3CCCc2ccccc2)c1 (relative stereo; 12a),Intrinsic activity,Mu-type opioid receptor [5],22%
Oc1cccc(C2C[C@H]3CC[C@H](C2)N3CCCc2ccccc2)c1 (relative stereo; 12b) [listing 1 of 2 here],Ki,[1],63.1 nM
same,t1/2,Liver [6],27 min
same,Ki,Mu-type opioid receptor [3],5.01 nM
same,Ki,[4],7.94 nM
Oc1cccc(C2C[C@H]3CC[C@H](C2)N3CCCc2ccccc2)c1 (relative stereo; 12b) [listing 2 of 2 here],Intrinsic activity,Mu-type opioid receptor [5],64%
CCCCCCCN1[C@@H]2CC[C@@H]1CC(c1cccc(O)c1)C2 (relative stereo; 17a) [listing 1 of 2 here],Ki,[1],2.51 nM
same,t1/2,Liver [6],10 min
same,half-life,[7],3 min
same,t1/2,Liver [2],2 min
same,Ki,Mu-type opioid receptor [3],0.251 nM
same,Ki,[4],0.251 nM
CCCCCCCN1[C@@H]2CC[C@@H]1CC(c1cccc(O)c1)C2 (relative stereo; 17a) [listing 2 of 2 here],Intrinsic activity,Mu-type opioid receptor [5],26%
CCCCCCCN1[C@@H]2CC[C@@H]1CC(c1cccc(O)c1)C2 (relative stereo; 17b),Intrinsic activity,Mu-type opioid receptor [5],62%
Oc1cccc(C2C[C@H]3CC[C@H](C2)N3Cc2c(F)cccc2F)c1 (relative stereo; 18a) [listing 1 of 2 here],Ki,[1],158 nM
same,t1/2,Liver [6],29 min
same,half-life,[7],2 min
same,half-life,[8],20 min
same,Ki,Mu-type opioid receptor [3],15.8 nM
same,Ki,[4],5.01 nM
Oc1cccc(C2C[C@H]3CC[C@H](C2)N3Cc2c(F)cccc2F)c1 (relative stereo; 18a) [listing 2 of 2 here],Intrinsic activity,Mu-type opioid receptor [5],36%
Oc1cccc(C2C[C@H]3CC[C@H](C2)N3Cc2c(F)cccc2F)c1 (relative stereo; 18b) [listing 1 of 2 here],Ki,[1],2510 nM
same,t1/2,Liver [6],75 min
same,t1/2,Liver [2],13 min
same,Ki,Mu-type opioid receptor [3],631 nM
same,Ki,[4],126 nM
Oc1cccc(C2C[C@H]3CC[C@H](C2)N3Cc2c(F)cccc2F)c1 (relative stereo; 18b) [listing 2 of 2 here],Intrinsic activity,Mu-type opioid receptor [5],48%
Oc1cccc(C2C[C@H]3CC[C@H](C2)N3CCCOc2ccccc2)c1 (relative stereo; 19a),Intrinsic activity,Mu-type opioid receptor [5],9%
Oc1cccc(C2C[C@H]3CC[C@H](C2)N3CCCOc2ccccc2)c1 (relative stereo; 19b) [listing 1 of 2 here],Ki,[1],63.1 nM
same,t1/2,Liver [6],20 min
same,t1/2,Liver [2],2 min
same,Ki,Mu-type opioid receptor [3],3.16 nM
same,Ki,[4],20 nM
Oc1cccc(C2C[C@H]3CC[C@H](C2)N3CCCOc2ccccc2)c1 (relative stereo; 19b) [listing 2 of 2 here],Intrinsic activity,Mu-type opioid receptor [5],85%
CC(C)(C)c1ccc(CN2[C@@H]3CC[C@@H]2CC(c2cccc(O)c2)C3)cc1 (relative stereo; 20a),Intrinsic activity,Mu-type opioid receptor [5],100%
CC(C)(C)c1ccc(CN2[C@@H]3CC[C@@H]2CC(c2cccc(O)c2)C3)cc1 (relative stereo; 20b) [listing 1 of 2 here],Ki,[1],31.6 nM
same,t1/2,Liver [6],67 min
same,t1/2,Liver [2],7 min
same,Ki,Mu-type opioid receptor [3],2 nM
same,Ki,[4],3.16 nM
CC(C)(C)c1ccc(CN2[C@@H]3CC[C@@H]2CC(c2cccc(O)c2)C3)cc1 (relative stereo; 20b) [listing 2 of 2 here],Intrinsic activity,Mu-type opioid receptor [5],97%
O=C1c2ccccc2C(=O)N1CCCCN1[C@@H]2CC[C@@H]1CC(c1cccc(O)c1)C2 (relative stereo; 21a),Intrinsic activity,Mu-type opioid receptor [5],26%
O=C1c2ccccc2C(=O)N1CCCCN1[C@@H]2CC[C@@H]1CC(c1cccc(O)c1)C2 (relative stereo; 21b),Intrinsic activity,Mu-type opioid receptor [5],97%
O=C(CN1[C@@H]2CC[C@@H]1CC(c1cccc(O)c1)C2)C1CCCCC1 (relative stereo; 22a),Intrinsic activity,Mu-type opioid receptor [5],33%
O=C(CN1[C@@H]2CC[C@@H]1CC(c1cccc(O)c1)C2)C1CCCCC1 (relative stereo; 22b) [listing 1 of 2 here],Ki,[1],20 nM
same,t1/2,Liver [6],13 min
same,Ki,Mu-type opioid receptor [3],2 nM
same,Ki,[4],0.794 nM
O=C(CN1[C@@H]2CC[C@@H]1CC(c1cccc(O)c1)C2)C1CCCCC1 (relative stereo; 22b) [listing 2 of 2 here],Intrinsic activity,Mu-type opioid receptor [5],57%
Oc1cccc(C2C[C@H]3CC[C@H](C2)N3CC(O)Cc2ccccc2)c1 (relative stereo; 23a) [listing 1 of 2 here],Ki,[1],6.31 nM
same,t1/2,Liver [6],32 min
same,half-life,[7],2 min
same,half-life,[8],2 min
same,Ki,Mu-type opioid receptor [3],0.251 nM
Oc1cccc(C2C[C@H]3CC[C@H](C2)N3CC(O)Cc2ccccc2)c1 (relative stereo; 23a) [listing 2 of 2 here],Intrinsic activity,Mu-type opioid receptor [5],1%
Oc1cccc(C2C[C@H]3CC[C@H](C2)N3CC(O)Cc2ccccc2)c1 (relative stereo; 23b) [listing 1 of 2 here],Ki,[1],251 nM
same,t1/2,Liver [6],> 90 min
same,Ki,Mu-type opioid receptor [3],10 nM
same,Ki,[4],20 nM
Oc1cccc(C2C[C@H]3CC[C@H](C2)N3CC(O)Cc2ccccc2)c1 (relative stereo; 23b) [listing 2 of 2 here],Intrinsic activity,Mu-type opioid receptor [5],36%
NC(=O)c1cccc(C2C[C@H]3CC[C@H](C2)N3CCCc2ccccc2)c1 (relative stereo; 24a),Intrinsic activity,Mu-type opioid receptor [5],24%
NC(=O)c1cccc(C2C[C@H]3CC[C@H](C2)N3CCCc2ccccc2)c1 (relative stereo; 24b),Intrinsic activity,Mu-type opioid receptor [5],48%
NC(=O)c1cccc(C2C[C@H]3CC[C@H](C2)N3Cc2c(F)cccc2F)c1 (relative stereo; 26a),Intrinsic activity,Mu-type opioid receptor [5],26%
NC(=O)c1cccc(C2C[C@H]3CC[C@H](C2)N3Cc2c(F)cccc2F)c1 (relative stereo; 26b),Intrinsic activity,Mu-type opioid receptor [5],19%
CC(C)(C)c1ccc(CN2[C@@H]3CC[C@@H]2CC(c2cccc(C(N)=O)c2)C3)cc1 (relative stereo; 28a),Intrinsic activity,Mu-type opioid receptor [5],92%
CC(C)(C)c1ccc(CN2[C@@H]3CC[C@@H]2CC(c2cccc(C(N)=O)c2)C3)cc1 (relative stereo; 28b) [listing 1 of 2 here],Ki,[1],200 nM
same,Ki,Mu-type opioid receptor [3],10 nM
same,Ki,[4],31.6 nM
CC(C)(C)c1ccc(CN2[C@@H]3CC[C@@H]2CC(c2cccc(C(N)=O)c2)C3)cc1 (relative stereo; 28b) [listing 2 of 2 here],Intrinsic activity,Mu-type opioid receptor [5],73%
NC(=O)c1cccc(C2C[C@H]3CC[C@H](C2)N3CCCCN2C(=O)c3ccccc3C2=O)c1 (relative stereo; 29a),Intrinsic activity,Mu-type opioid receptor [5],0%
NC(=O)c1cccc(C2C[C@H]3CC[C@H](C2)N3CCCCN2C(=O)c3ccccc3C2=O)c1 (relative stereo; 29b) [listing 1 of 2 here],Ki,[1],200 nM
same,t1/2,Liver [2],11 min
same,Ki,Mu-type opioid receptor [3],31.6 nM
NC(=O)c1cccc(C2C[C@H]3CC[C@H](C2)N3CCCCN2C(=O)c3ccccc3C2=O)c1 (relative stereo; 29b) [listing 2 of 2 here],Intrinsic activity,Mu-type opioid receptor [5],75%
NC(=O)c1cccc(C2C[C@H]3CC[C@H](C2)N3CC(=O)C2CCCCC2)c1 (relative stereo; 30a),Intrinsic activity,Mu-type opioid receptor [5],41%
NC(=O)c1cccc(C2C[C@H]3CC[C@H](C2)N3CC(=O)C2CCCCC2)c1 (relative stereo; 30b),Intrinsic activity,Mu-type opioid receptor [5],93%
NC(=O)c1cccc(C2C[C@H]3CC[C@H](C2)N3CC(O)Cc2ccccc2)c1 (stereo in doubt; 31b),Intrinsic activity,Mu-type opioid receptor [5],39%
